Screens from PubChem BioAssay.
SENP6 block – SENP6 protease inhibitors, primary screen, biochemical, luminescence, uHTS | Sentrin-specific protease 6 (Homo sapiens), Q9GZR1 | Recombinant SENP6 catalytic domain, aminoluciferin luminescence | inhibition, % at 10 µM | 1.8% of 330,000 active | AID 2599, 2010;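 active = inhibition above about 50% at the single tested dose, limit read from the data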;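 note: plate controls were DMSO wells with enzyme for no effect and DMSO wells lacking enzyme for full effect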
SENP8 block-1 – human SENP8 protease inhibitors, primary screen, biochemical, fluorescence, Nedd8 protein substrate, uHTS; Sentrin-specific protease 8 (Homo sapiens), Q96LD8; recombinant SENP8; inhibition, % at 20 µM; 0.64% of 360,000 active; AID 602440, 2012; in the data active = inhibition mostly above about 40%, no sharp cut-off; inactive = mostly below about 27%
Target sequence (Q96LD8 whole entry, looked up): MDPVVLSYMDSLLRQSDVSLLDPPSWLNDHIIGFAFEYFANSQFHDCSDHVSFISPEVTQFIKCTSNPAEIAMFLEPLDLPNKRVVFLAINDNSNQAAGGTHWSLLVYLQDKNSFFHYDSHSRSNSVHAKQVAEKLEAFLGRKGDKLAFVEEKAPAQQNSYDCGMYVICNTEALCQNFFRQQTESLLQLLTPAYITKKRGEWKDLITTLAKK
SENP1 FRET inh – human SENP1 catalytic domain inhibitors, primary screen, biochemical, FRET, uHTS; recombinant SENP1 catalytic domain, CyPet-SUMO1-YPet FRET cleavage; AID 624204, 2012; 0.21% of 360,000 active; inhibition, % at 10 µM;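 active = inhibition at least 30% at 10 µM, raw YFP signal under a set limit, fluorescence ratio 0.5 to 1.5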;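 note: 0% = enzyme with DMSO and 100% = no enzyme wells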
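Compound: 10 µM single point, 0.5% DMSO; Test system: hSENP1 catalytic domain, recombinant; Timing: 50 min reaction at room temperature; Technique: FRET, CFP and YFP emission; Control set: no-enzyme wells low, DMSO-plus-enzyme wells high control.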
SENP7 block – SENP7 protease inhibitors, primary screen, biochemical, luminescence, uHTS; Sentrin-specific protease 7 (Homo sapiens), Q9BQF6; 1.5% of 330,000 active; inhibition, % at 5 µM; AID 434973, 2010; recombinant SENP7, Z-RLRGG-aminoluciferin luminescence, 40 min;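 active = inhibition above about 50% at the single test dose, limit read from the data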;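 note: plate controls were DMSO with enzyme for no effect and no enzyme buffer wells for full effect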
Target sequence (Q9BQF6 706-1050 limits assumed): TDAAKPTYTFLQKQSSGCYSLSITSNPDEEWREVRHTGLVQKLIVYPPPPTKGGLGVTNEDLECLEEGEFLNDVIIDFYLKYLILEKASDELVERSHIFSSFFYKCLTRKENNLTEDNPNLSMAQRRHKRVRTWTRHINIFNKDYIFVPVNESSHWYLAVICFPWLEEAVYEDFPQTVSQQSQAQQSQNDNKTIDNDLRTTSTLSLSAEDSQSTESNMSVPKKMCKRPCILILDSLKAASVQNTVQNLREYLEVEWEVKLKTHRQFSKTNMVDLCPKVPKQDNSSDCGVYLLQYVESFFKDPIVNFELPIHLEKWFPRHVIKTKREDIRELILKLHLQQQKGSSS
SENP8 block-2 – SENP8 protease inhibitors, primary screen, biochemical, luminescence | Sentrin-specific protease 8 (Homo sapiens), Q96LD8 | purified SENP8, Z-RLRGG-aminoluciferin cleavage | inhibition, % at 10 µM | 1.2% of 330,000 active; in the data active = inhibition above about 50%
SENP8 confirm – SENP8 protease inhibitors, retest, confirmation, biochemical, luminescence, single concentration; shares compounds with SENP7 block; Recombinant SENP8, Z-RLRGG-aminoluciferin luminescence, 60 min; inhibition, % at 12.5 µM; 40% of 6,200 active;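 active = mean inhibition across replicates above about 50%, limit read from the data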
SENP6 confirm – SENP6 protease inhibitors, confirmation, biochemical, luminescence, single concentration | shares compounds with SENP7 block | recombinant SENP6, Z-RLRGG-aminoluciferin luminescence | inhibition, % at 12.5 µM | 58% of 6,200 active
SENP7 confirm – SENP7 protease inhibitors, retest, confirmation, biochemical, luminescence, single concentration. 69% of 6,200 active. inhibition, % at 12.5 µM. shares compounds with SENP7 block. recombinant SENP7, Z-RLRGG-aminoluciferin luminescence, 40 min
Casp3 SENP sel – caspase-3 protease inhibitors, confirmation, selectivity assay for SENP inhibitor project, biochemical, single concentration; shares compounds with SENP7 block; purified caspase-3, Z-DEVD-aminoluciferin luminescence, 60 min; inhibition, % at 12.5 µM; 60% of 6,200 active;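 active = mean inhibition above about 50%, limit read from the data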;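 note: plate controls were enzyme with DMSO for no effect and wells without caspase-3 for full effect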
Luc interf – luminescence interference (SENP counter-screen); shares compounds with SENP7 block; Pre-incubated SENP8/Z-RLRGG-aminoluciferin, luciferase luminescence interference; 39% of 6,200 active; inhibition, % at 12.5 µM;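 active = mean inhibition above about 50% when retested at one dose, limit read from the data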;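 note: plate controls were DMSO wells with completed reaction for no effect and substrate without enzyme for full effect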
An asterisk follows results filed as active; i = inactive; nt = no result given. Most compounds without a hit are left out; they make up all but 2.5% or so of the library.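 Rule for the calls, unless noted: active = mean inhibition above about 50% in the one-dose retest (limit read from the data); inactive = the rest.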

SMILES | SENP6 block | SENP8 block-1 | SENP1 FRET inh | SENP7 block | SENP8 block-2 | SENP8 confirm | SENP6 confirm | SENP7 confirm | Casp3 SENP sel | Luc interf
c1ccc(-c2noc(-c3ccc4c(c3)OCO4)n2)cc1 | 97* | -8 | 2 | 100* | 93* | 92* | 88* | 96* | 94* | 31
Cc1ccc(S(=O)(=O)CCC(=O)Nc2nc(-c3ccncc3)cs2)cc1 | 52* | 1 | -1 | -7 | 5 | 10 | 6 | -7 | -1 | 0
O=C(OCC(=O)c1c[nH]c2ccccc12)c1cc(Br)ccc1O | -13 | -93 | -3 | 8 | 1 | nt | nt | nt | nt | nt
COc1cc(OC)cc(-c2cc3ncccc3cn2)c1 | 43 | -14 | 2 | 53* | 29 | 19 | 22 | 68* | 66* | 51*
CCOC(=O)CSC1=NC(=O)/C(=C/c2ccc(OC)cc2)S1 | 77* | 12 | -15 | 29 | 33 | 7 | 5 | 5 | 27 | 30
CCN(C(=S)Nc1cccc2ccccc12)c1ccccc1 | nt | i | -2 | nt | nt | nt | nt | nt | nt | nt
COc1ccc(O)c(-c2cc(-c3ccccc3Cl)[nH]n2)c1 | 49 | -3 | -3 | 38 | 46 | nt | nt | nt | nt | nt
C=CCOc1cccc(C2/C(=C(\O)c3ccc4c(c3)OCCO4)C(=O)C(=O)N2CCN2CCOCC2)c1 (stereo not given) | -27 | 0 | 1 | 0 | -5 | nt | nt | nt | nt | nt
Cc1ccc2c(c1)[nH]c1c(=O)n(Cc3ccco3)cnc12 | -2 | 5 | 2 | 2 | -2 | nt | nt | nt | nt | nt
O=C(Nc1ccc(Br)cc1)c1ccc2c(c1)OCO2 | 34 | -1 | 1 | 52* | 6 | 12 | 19 | 70* | 47 | 2
O=C1C=C(c2ccc3ccccc3c2)C[C@@H](c2ccc(F)cc2)C1 | -17 | -229 | -1 | -8 | -12 | nt | nt | nt | nt | nt
Cc1cc(C(=O)Nc2cc(C(C)(C)C)on2)c(C)o1 | 73* | 2 | -1 | 71* | 64* | 15 | 25 | 44 | 51* | 11
N#Cc1ccsc1NC(=O)COC(=O)c1cc(Br)ccc1O | 95* | -70 | -48 | 85* | 89* | 75* | 82* | 87* | 70* | 23
Cc1[nH]n(-c2ccccc2)c(=O)c1/C=N/NC(=O)c1cccc([N+](=O)[O-])c1 | 9 | 52* | 0 | -1 | 0 | nt | nt | nt | nt | nt
O=C(N/N=C/c1ccc([N+](=O)[O-])o1)C(=O)Nc1ccc(C(=O)O)cc1 | 23 | 33 | -2 | 1 | 4 | nt | nt | nt | nt | nt
CCc1ccc(OC(=O)Nc2ccccc2)cc1 | 86* | 4 | 1 | 38 | 78* | 91* | 91* | 98* | 82* | 78*
Oc1cccc(NC(=S)Nc2ccc(SC(F)F)cc2)c1 | 9 | 18 | -2 | 4 | -4 | nt | nt | nt | nt | nt
O=C(c1cc2ccccc2o1)c1cccs1 | 11 | 2 | 0 | 72* | 51* | 50 | 75* | 93* | 68* | 58*
CCOc1ccc2nc(N3CCC(C(=O)N4CCN(C5CCCCC5)CC4)CC3)sc2c1 | -14 | 17 | 1 | -9 | -3 | nt | nt | nt | nt | nt
Oc1cccc(/C=N/Nc2cccc3cccnc23)c1 | -7 | -81 | -99 | 92* | 96* | 97* | 100* | 104* | 94* | 93*
O=C(CN1C(=O)NC2(CCOc3ccccc32)C1=O)NCCc1ccccc1 (stereo not given) | -13 | -8 | -4 | -3 | 3 | nt | nt | nt | nt | nt
O=C(O)Cc1ccc2c(c1)Cc1cccnc1O2 | nt | 13 | 1 | nt | nt | nt | nt | nt | nt | nt
CC(=O)Nc1ccc(/C=C/c2noc(-c3ccccc3O)n2)cc1 | -36 | -237 | -6 | 59* | -7 | 4 | 2 | 1 | 0 | 2
CCOC(=O)CNC(=O)CSc1ncnc2c1cnn2-c1ccc(Cl)cc1 | 10 | -77 | -1 | 2 | 5 | nt | nt | nt | nt | nt
O=C(Nc1nnc(-c2ccccc2)s1)c1ccccc1O | 80* | -250 | -3 | 63* | 84* | 17 | 30 | 15 | 16 | 7
CSc1ccc(N=Nc2c(C)[nH]n(C)c2=O)cc1 | 44 | 19 | 5 | 53* | 27 | 16 | 24 | 45 | 45 | 17
COc1cccc(C(=O)O[C@H]2[C@H](C)NS(=O)(=O)[C@H]3C[C@@H]4C=C[C@]23O4)c1 | 68* | 8 | 0 | -2 | -9 | 11 | 3 | -1 | -5 | -5
Cc1ccc(C(=O)/C=C/C(=O)O)cc1 | -3 | 22 | -1 | -1 | -1 | nt | nt | nt | nt | nt
